Results: ChEMBL document CHEMBL4480436, “Lead optimization of selective tubulin inhibitors as anti-trypanosomal agents” (Bioorg Med Chem, 2019)
pIC50: −log10 of the molar value.

Columns and labels:
HEK293 = assay: Cytotoxicity against HEK293 cells after 48 hrs by MTT assay; format: cell-based; conditions: Homo sapiens, HEK293, 48 h
Summary of the method: (§1)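 Cells kept in RPMI1640 with 10% heat-inactivated FBS, 2 mM L-glutamine, 1 mM pyruvate, pen-strep, 37 °C, 5% CO2. 3000 cells/well seeded 24 h, then exposed to graded concentrations (DMSO ≤0.1% final) for 48 h. Then 0.5 mg/mL MTT 3 h at 37 °C, DMSO solubilization, absorbance 570 nm. Quadruplicate data fitted to dose–response curves for IC50.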

[1] = test system: Trypanosoma brucei brucei; assay: Inhibition of tubulin polymerization in Trypanosoma brucei brucei Lister 427 assessed as increase in non-polymerized tubulin after 12 hrs by Western blot analysis
Summary of the method: (§2)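 Trypanosomes treated with different doses (0.5% DMSO) for 12 h, washed in TDB pH 7.4 and lysed in Pipes pH 6.8/EGTA/MgCl2/0.15% Triton X-100/glycerol buffer, 4 °C, 5 min. Lysate spun 15,000 g 30 min at 4 °C: supernatant taken as non-polymerized tubulin, RIPA-resuspended pellet as polymerized. Equal cell equivalents (1.83 × 10^7) run on 10% SDS-PAGE for western blot.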

RAW264.7 = assay: Cytotoxicity against mouse RAW264.7 cells after 48 hrs by MTT assay; format: cell-based; conditions: RAW264.7, 48 h; summary of the method: as §1
[2] = test system: Trypanosoma brucei brucei; assay: Antiparasitic activity against Trypanosoma brucei brucei Lister 427 assessed as reduction in parasite viability after 48 hrs by MTS assay; format: functional, organism-based; conditions: Lister 427, 48 h
Summary of the method: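 Bloodstream-form Lister 427 grown in HMI-9 with 10% FBS, 37 °C, 7.5% CO2. 5000 cells/well exposed to graded concentrations with 0.1% DMSO for 48 h at 37 °C. MTS/PMS reagent then added, 3 h at 37 °C, formazan read at 490 nm. Quadruplicate data normalized and fitted to dose–response curves for IC50 (Mean ± S.D.).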

[3] = Selectivity index, ratio of IC50 for HEK293 cells to IC50 for Trypanosoma brucei brucei Lister 427; format: toxicity; conditions: human, read-out: Ratio IC50
Summary of the method: (§3)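 Ratio of mammalian MTT IC50 (48 h) to T. brucei MTS IC50 (48 h), both from quadruplicate dose–response fits.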

[4] = test system: Trypanosoma brucei brucei; assay: Inhibition of tubulin polymerization in Trypanosoma brucei brucei Lister 427 assessed as decrease in polymerized tubulin after 12 hrs by Western blot analysis; summary of the method: as §2
[5] = 1-Octanol/DDH2O partition coefficient, log P of the compound incubated for 48 hrs under stirring condition measured by UV-Vis spectrophotometric method; format: physicochemical; conditions: for logP: octanol/water, 48 h
Summary of the method: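 Slow-stir shake method (OECD-based, modified): compound dissolved in water-saturated 1-octanol, centrifuged 5000 rpm 5 min, supernatant mixed with equal volume octanol-saturated water, stirred at room temperature 48 h. Phases separated by centrifugation; octanol-phase UV absorbance read before and after. Log P = log[Ax/(A0−Ax)]. Repeated three times, Mean ± SD.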

[6] = Selectivity index, ratio of IC50 for mouse RAW264.7 cells to IC50 for Trypanosoma brucei brucei Lister 427; format: toxicity; conditions: read-out: Ratio IC50; summary of the method: as §3

| SMILES | inhibition [1] | pIC50 [2] | inhibition [4] | logP [5] | logP at 48 h ([5]; 1-octanol/DDH2O) | pIC50 (HEK293) | pIC50 (RAW264.7) | selectivity ratio [3] | selectivity ratio [6] |
| --- | --- | --- | --- | --- | --- | --- | --- | --- | --- |
| CN(c1ccc(NC(=O)c2ccc(C#N)cc2)cc1OCc1ccc(C(F)(F)F)cc1)S(=O)(=O)Cc1ccccc1 |  |  |  |  | 2.9 |  |  |  |  |
| CCS(=O)(=O)Nc1ccc(NC(=O)c2ccc(Cl)c([N+](=O)[O-])c2)cc1OC |  | < 4.20 |  |  |  | 4.20 | 5.25 | < 2 | < 1 |
| COc1cc(NC(=O)c2cccc(C(F)(F)F)c2)ccc1NS(=O)(=O)C(F)(F)F |  | 4.37 |  |  |  | < 3.60 | 4.12 | > 6 | 2 |
| O=C(Nc1ccc(NS(=O)(=O)C(F)(F)F)c(Cl)c1)c1ccc(Cl)c([N+](=O)[O-])c1 |  | 4.32 |  |  |  | 3.64 | 4.50 | 5 | 1 |
| Cc1cc(NC(=O)c2cccc(C(F)(F)F)c2)ccc1NS(=O)(=O)C(F)(F)F |  | 4.66 |  |  |  | 3.88 | 5.06 | 6 | < 1 |
| O=C(Nc1ccc(NS(=O)(=O)C(F)(F)F)c(F)c1)c1cccc(C(F)(F)F)c1 |  | 4.32 |  |  |  | 3.82 | 4.46 | 3 | 1 |
| Cc1cc(NC(=O)c2ccc(C#N)cc2)ccc1NS(C)(=O)=O |  | < 4.20 |  |  |  | 4.36 | 3.77 | < 1 | < 3 |
| CCS(=O)(=O)Nc1ccc(NC(=O)c2ccc(Cl)cc2)cc1C |  | < 4.20 |  |  |  | 3.90 | 4.16 | < 3 | < 2 |
| CCS(=O)(=O)Nc1ccc(NC(=O)c2ccc(C#N)cc2)cc1Cl |  | 4.42 |  |  |  | < 3.60 | 3.65 | > 7 | 6 |

Further compounds by rising pIC50 [2], results first:

| inhibition [1] | pIC50 [2] | inhibition [4] | logP [5] | logP at 48 h ([5]; 1-octanol/DDH2O) | SMILES | pIC50 (HEK293) | pIC50 (RAW264.7) | selectivity ratio [3] | selectivity ratio [6] |
| --- | --- | --- | --- | --- | --- | --- | --- | --- | --- |
|  | 4.71 |  |  |  | CCS(=O)(=O)Nc1ccc(NC(=O)c2ccc(Cl)c([N+](=O)[O-])c2)cc1C | 3.84 | 3.85 | 7 | 7 |
|  | 5.02 |  |  |  | COc1cc(NC(=O)c2ccc(C#N)cc2)ccc1NS(=O)(=O)C(F)(F)F | < 3.60 | < 3.60 | > 26 | > 26 |
| Dose-dependent effect | 5.53 | Dose-dependent effect | 1.957 |  | Cc1cc(NC(=O)c2cc(C(F)(F)F)cc(C(F)(F)F)c2)ccc1NS(C)(=O)=O | 3.79 | < 3.60 | 56 | > 85 |
| Dose-dependent effect | 5.68 | Dose-dependent effect | 0.998 |  | N#Cc1ccc(C(=O)Nc2ccc(NS(=O)(=O)C(F)(F)F)c(F)c2)cc1 | < 3.60 | < 3.60 | > 119 | > 119 |
|  | 5.76 |  |  |  | CCS(=O)(=O)Nc1ccc(NC(=O)c2cc(C(F)(F)F)cc(C(F)(F)F)c2)cc1Cl | 4.49 | 4.19 | 19 | 37 |
